The target of data set [1] is T1, Aldehyde oxidase (Homo sapiens, UniProt Q06278).
T1 sequence (Q06278 whole entry): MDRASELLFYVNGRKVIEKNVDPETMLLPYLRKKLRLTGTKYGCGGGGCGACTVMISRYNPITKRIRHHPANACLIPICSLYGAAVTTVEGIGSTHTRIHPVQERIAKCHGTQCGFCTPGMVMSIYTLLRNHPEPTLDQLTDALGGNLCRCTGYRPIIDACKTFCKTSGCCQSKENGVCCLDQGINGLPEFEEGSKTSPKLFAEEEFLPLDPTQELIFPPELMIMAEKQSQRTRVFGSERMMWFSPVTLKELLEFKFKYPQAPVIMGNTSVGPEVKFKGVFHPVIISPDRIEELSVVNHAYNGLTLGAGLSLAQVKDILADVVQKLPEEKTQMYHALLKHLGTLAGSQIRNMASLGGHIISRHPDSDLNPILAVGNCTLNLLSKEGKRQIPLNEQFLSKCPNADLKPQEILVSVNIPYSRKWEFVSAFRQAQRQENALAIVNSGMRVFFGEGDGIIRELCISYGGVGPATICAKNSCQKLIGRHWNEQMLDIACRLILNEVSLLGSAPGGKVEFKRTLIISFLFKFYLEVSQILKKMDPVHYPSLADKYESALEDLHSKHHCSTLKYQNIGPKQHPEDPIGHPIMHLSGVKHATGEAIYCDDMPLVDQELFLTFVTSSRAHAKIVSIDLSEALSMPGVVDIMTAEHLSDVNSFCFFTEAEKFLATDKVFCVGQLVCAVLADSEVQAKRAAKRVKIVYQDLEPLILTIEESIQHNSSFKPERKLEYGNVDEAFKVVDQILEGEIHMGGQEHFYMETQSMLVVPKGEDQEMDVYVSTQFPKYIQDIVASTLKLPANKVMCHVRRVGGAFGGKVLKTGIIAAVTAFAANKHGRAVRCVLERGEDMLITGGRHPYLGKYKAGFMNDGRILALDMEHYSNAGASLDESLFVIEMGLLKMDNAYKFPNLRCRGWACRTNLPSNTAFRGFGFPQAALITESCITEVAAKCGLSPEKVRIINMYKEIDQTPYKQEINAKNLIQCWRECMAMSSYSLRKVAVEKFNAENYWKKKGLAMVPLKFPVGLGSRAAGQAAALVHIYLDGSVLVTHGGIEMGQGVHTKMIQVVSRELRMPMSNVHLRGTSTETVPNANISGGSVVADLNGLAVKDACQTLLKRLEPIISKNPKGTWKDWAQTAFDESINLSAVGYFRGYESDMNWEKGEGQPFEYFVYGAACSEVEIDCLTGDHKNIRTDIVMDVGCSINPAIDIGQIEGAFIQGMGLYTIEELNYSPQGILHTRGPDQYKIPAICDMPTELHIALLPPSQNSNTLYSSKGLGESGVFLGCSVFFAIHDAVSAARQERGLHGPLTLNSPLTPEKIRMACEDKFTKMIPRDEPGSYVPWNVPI
Nature of the data set: Substrate activity at aldehyde oxidase in human liver cytosol assessed as mono-oxide metabolite formation at 10 uM measured after 3 hrs in presence of AOX inhibitor hydralazine by UPLC/Q-TOF MS analysis. The format is ADME, subcellular. Put shortly: (§1)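 Human liver cytosol (2 mg/mL final protein) in 100 mM potassium phosphate pH 7.4 with 2 mM MgCl2, 10 μM test compound, 100 μM inhibitor, DMSO 1.1% final. Pre-incubated 3 min at 37°C, started by adding compound, run 3 h at 37°C, stopped with ice-cold acetonitrile. Supernatant analysed by UPLC/Q-TOF MS (positive ESI) for oxidative metabolite peak area. Inhibition ratio taken against no-inhibitor controls; triplicate.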

For data set [2], the target named is T1, Aldehyde oxidase. Nature of the data set: Substrate activity at aldehyde oxidase in human liver cytosol assessed as mono-oxide metabolite formation at 10 uM measured after 3 hrs in presence of AOX inhibitor raloxifene by UPLC/Q-TOF MS analysis. The format is ADME, subcellular. Put shortly: as §1

As for `N#C/C(=C\c1ccc(-c2cc(Cl)ccc2Cl)o1)C(=O)Nc1cccc2ncccc12`, the Drug metabolism result on Aldehyde oxidase [1] and at Aldehyde oxidase [2] was “Metabolite_Notdetected” in each case.
Consider `Cc1cc(Nc2ccc(NC(=O)c3ccc(Nc4ccnc5ccccc45)cc3)cc2)nc(N)n1`, for which the Drug metabolism entry at Aldehyde oxidase [1] and at Aldehyde oxidase [2] was “Metabolite_Notdetected” throughout.
As for `O=C(NCC(=O)N1CCCC1)Nc1ccc2cnccc2c1`, the Drug metabolism entry at Aldehyde oxidase [1] and at Aldehyde oxidase [2] was “Metabolite_Notdetected” in each case.
For `O=C(c1cncc(Br)c1)N1CCC(N2CCCC2)CC1`, the Drug metabolism result at Aldehyde oxidase [1] and on Aldehyde oxidase [2] was “Metabolite_Notdetected” throughout.
In the case of `Cl.O=C(Nc1ccccc1-c1cn2c(CN3CCNCC3)csc2n1)c1cnc2ccccc2n1`, the Drug metabolism result on Aldehyde oxidase [1] and at Aldehyde oxidase [2] was “Metabolite_Notdetected” in each case.
Turning to `Cl.Cl.Fc1cc(-c2cccc3ncc(-c4cnn(C5CCNCC5)c4)nc23)cc(F)c1CN1CCOCC1`, the Drug metabolism entry at Aldehyde oxidase [1] and at Aldehyde oxidase [2] was “Metabolite_Notdetected” throughout.
